The nature of one data set: in vitro. The following applies: human, Huh7.5.1 cells and HepG2 cells.
In a further data set the test system is Hepatocyte. To be noted: human, hepatocytes.
For data set [1], the system named is Hepatitis C virus. Kind of data set: Antiviral activity against single rounded infectious HCV infected in human Huh7.5.1 cells assessed as viral level at 3.2 uM after 48 hrs by luciferase reporter gene assay. In kind it is functional, Hepacivirus hominis. To be noted: Huh-7, 48 h. Put shortly: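 Huh7.5.1 cells (10^4 cells/well, overnight) were infected with single-round infectious HCV (HCVsc) in the presence of compound. Viral level was measured by luciferase after 48 h and expressed as % of DMSO control. The assay reports inhibition of early stages before assembly.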

Data set [2] deals with Hepatitis C virus. Kind of data set: Antiviral activity against HCV genotype 2a assessed as inhibition of RNA replication at 3.2 uM by cell-based replicon assay. In kind it is functional, Hepacivirus hominis. Put shortly: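 GT 2a subgenomic HCV replicon cells were seeded at 10^4 cells/well and incubated overnight. They were then exposed to compound for 48 h, and replication was read by luciferase activity. Results are given as % of DMSO control.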

A short description of data set [3]: Solubility of compound in phosphate buffer at pH 7.4.
A further data set relates to Murine leukemia virus. Kind of data set: Antiviral activity against Murine leukemia virus pseudoparticle infected in human Huh7.5.1 cells at 3.2 uM after 4 hrs by luciferase reporter gene assay. The following applies: Huh-7, 4 h. Format: functional. Put shortly: (§1)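 Huh7.5.1 cells seeded at 10^4 cells/well, cultured overnight, then infected for 4 h with pseudoparticles (HCVpp GT 1a or 1b, MLVpp, VSV-Gpp) while compound was present. Cells were washed and cultured 48 h, then a luciferase read-out was taken. Values are expressed as % of DMSO control. Cyclosporin A 10 μM and bafilomycin A1 10 nM were run in parallel.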

Data set [4] concerns Hepatitis C virus. Briefly: microbe, parasite or virus in culture. In kind it is functional, Hepacivirus hominis. The following applies: Huh-7, 48 h.
Data set [5] relates to Liver microsome. Kind of data set: Metabolic stability in rat liver microsomes assessed as half life by LC-MS/MS analysis in presence of NADPH.
Data set [6] concerns Liver microsome. Briefly: Metabolic stability in human liver microsomes assessed as half life by LC-MS/MS analysis in presence of NADPH.
The test system of data set [7] is Hepatitis C virus. Briefly: Antiviral activity against HCV genotype 1a pseudoparticle infected in human Huh7.5.1 cells assessed as inhibition of virus entry at 3.2 uM after 4 hrs by luciferase reporter gene assay. Format: functional, Hepacivirus hominis. To be noted: subtype 1a, Huh-7, 4 h. Put shortly: as §1
The nature of data set [8]: Metabolic stability in mouse liver microsomes assessed as half life by LC-MS/MS analysis in presence of NADPH.
The target of another data set is histamine H1 receptor (Homo sapiens, UniProt P35367). Briefly: in vitro. To be noted: PathHunter cells.
Data set [9] relates to Hepatitis C virus. Briefly: microbe, parasite or virus in culture. Format: functional, organism-based, Hepacivirus hominis. The following applies: JFH-1, Huh-7.5.1, 48 h.
For data set [10], the system named is Vesicular stomatitis virus. Kind of data set: Antiviral activity against Vesicular stomatitis virus G pseudoparticle infected in human Huh7.5.1 cells at 3.2 uM after 4 hrs by luciferase reporter gene assay. In kind it is functional. To be noted: Huh-7, 4 h. Put shortly:
as §1

Data set [11] can be described thus: Cytotoxicity against human Huh7.5.1 cells assessed as ATP level by luminescence analysis. To be noted: huh-7.
The test system of a further data set is HepG2. Briefly: Cytotoxicity against human HepG2 cells assessed as ATP level by luminescence analysis.
The test system of data set [12] is Hepatitis C virus. Kind of data set: Antiviral activity against HCV genotype 1b pseudoparticle infected in human Huh7.5.1 cells assessed as inhibition of virus entry at 3.2 uM after 4 hrs by luciferase reporter gene assay. In kind it is functional, Hepacivirus hominis. The following applies: Huh-7, 4 h. Put shortly: as §1

Each structure is given as a SMILES string. Values after ≈ are worked out from the molar mass of the structure shown.

histamine H1 receptor, sequence (P35367 whole entry): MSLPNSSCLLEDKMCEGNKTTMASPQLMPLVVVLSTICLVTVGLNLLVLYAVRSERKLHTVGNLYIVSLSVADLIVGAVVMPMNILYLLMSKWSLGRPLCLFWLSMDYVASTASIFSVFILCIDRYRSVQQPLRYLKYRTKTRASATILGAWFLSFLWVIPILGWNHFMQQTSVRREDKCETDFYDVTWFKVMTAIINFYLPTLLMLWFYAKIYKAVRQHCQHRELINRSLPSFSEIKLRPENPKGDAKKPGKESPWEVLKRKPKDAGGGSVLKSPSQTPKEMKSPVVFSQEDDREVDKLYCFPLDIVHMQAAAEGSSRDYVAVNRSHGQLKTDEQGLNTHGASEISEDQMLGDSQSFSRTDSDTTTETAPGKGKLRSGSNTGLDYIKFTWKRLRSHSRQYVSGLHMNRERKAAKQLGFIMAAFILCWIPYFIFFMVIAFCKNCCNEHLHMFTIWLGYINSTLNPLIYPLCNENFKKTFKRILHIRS

For the molecule `NCCOCCN1CCN(C(c2ccccc2)c2ccc(Cl)cc2)CC1` (racemic), in the data set “in vitro”, the selectivity ratio was less than 1.8. In addition, the figures for the CC50 (with Hepatocyte; in data set [11]; in the data set with HepG2) were 8.98 µM, 8.18 µM and 6.17 µM, respectively. Moreover, the inhibition at 3.2 µM in the data set with Hepatitis C virus [1] is 6.9%; with Hepatitis C virus [2], 149%; in the data set on Murine leukemia virus it was 107%; with Hepatitis C virus [7], 19.4%; in data set [10] it was 93.1%; in the data set on Hepatitis C virus [12], 37.2%. Moreover, in data set [3], the solubility (kinetic) was found to be 0.0443 mg/mL (≈ 118 µM). The inhibition at 10 µM with Hepatitis C virus [4] was 6.9%. In addition, the t1/2 in the data set with Liver microsome [5] was 12.2 min; in the data set on Liver microsome [6], 26.3 min; in data set [8], 25 min. The inhibition at 2 h, 0.01 µM on histamine H1 receptor was found to be 21.5%. For the same molecule, it took 0.0072 µM to reach a half-maximal effect in the data set with Hepatitis C virus [9] (EC50).

For the origin of these results see ChEMBL document CHEMBL3769315 (J Med Chem, 2016).
